Published values collected from several papers.
Organism: Acinetobacter baumannii
Read-out: microbial growth

SMILES | technique | strain | time | MIC
CCCCCCC#Cc1cncc(-c2nnc(SCc3cc([N+](=O)[O-])cc([N+](=O)[O-])c3)n2CCOC2OC(CN)C(O)C2O)c1 (stereo not shown) | broth dilution | ATCC17978 |  | 64 µg/mL
CCCCCCCCN=c1ccn(CCCCCCCCCCn2ccc(=NCCCCCCCC)cc2)cc1 |  | ATCC17978 |  | 1 µM
CC1(C)S[C@@H]2[C@H](NC(=O)[C@H](N)c3ccccc3)C(=O)N2[C@H]1C(=O)O | broth dilution | ATCCBAA1605 |  | > 64 µg/mL
CCCCCCC#Cc1cncc(-c2nnc(SCc3ccc([N+](=O)[O-])o3)n2CCCN)c1 | broth dilution | ATCC17978 |  | 32 µg/mL
C[C@@H](O)[C@H]1C(=O)N2C(C(=O)O)=C(S[C@@H]3CN[C@H](C(=O)N(C)C)C3)[C@H](C)[C@H]12 | broth dilution | ATCC19606 |  | 0.5 µg/mL
N[C@@H](Cc1c[nH]c2ccc(Cl)cc12)C(=O)O |  | ATCC17978 | 18 h | > 200 µM
Nc1nc(-c2ccc3nc(-c4cc(C(F)(F)F)cc(C(F)(F)F)c4)[nH]c3c2)c[nH]1 | broth dilution | AB5075 |  | 50 µM
[H]/N=C(\N/C(=N/[H])NCCCCCCNC(=N)NC(=N)Nc1ccc(Cl)cc1)Nc1ccc(Cl)cc1 |  | ATCC17978 |  | 8 µM
CNC(C)C1CCC(N)C(OC2C(N)CC(N)C(OC3OCC(C)(O)C(NC)C3O)C2O)O1 (stereo not shown) | broth dilution | ATCCBAA1605 |  | > 64 µg/mL
CCCCCCC#Cc1cncc(-c2nnc(SCc3cc([N+](=O)[O-])cc([N+](=O)[O-])c3)n2C2CCNCC2)c1 | broth dilution | ATCC17978 |  | 64 µg/mL
